How the values were obtained:
[1] = molecular target: T1, P2Y purinoceptor 2 (Homo sapiens, UniProt P41231, C278S); assay: Antagonist activity at N-terminal HA epitope-tagged human P2Y2 receptor C278S mutant expressed in human 1321N1 cells assessed as inhibition of UTP-induced calcium mobilization; assay type: functional, cell-based
Outline: (§1)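 1321N1 cells expressing wild-type or mutant receptor were dye-loaded with Oregon Green BAPTA-1/AM in Krebs-HEPES pH 7.4. Antagonist was preincubated for 20 min at 28 °C in the dark. Cells were then stimulated with UTP at a concentration giving 80-90% of maximal response. Calcium fluorescence read at 520 nm (excitation 485 nm).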

[2] = molecular target: T2, P2Y purinoceptor 2 (Homo sapiens, UniProt P41231); assay: Antagonist activity at N-terminal HA epitope-tagged wild type 3 human P2Y2 receptor expressed in human 1321N1 cells assessed as inhibition of UTP-induced calcium mobilization; assay type: functional, cell-based; outline: as §1
[3] = molecular target: T3, P2Y purinoceptor 2 (Homo sapiens, UniProt P41231, Y114A); assay: Antagonist activity at N-terminal HA epitope-tagged human P2Y2 receptor Y114A mutant expressed in human 1321N1 cells assessed as inhibition of UTP-induced calcium mobilization; assay type: functional, cell-based; outline: as §1
[4] = test system: P2Y purinoceptor 2 (Homo sapiens), P41231 [UNDEFINED MUTATION]; assay: Ratio of IC50 for N-terminal HA epitope-tagged human P2Y2 receptor C278S mutant to IC50 for wild type 3 human P2Y2 receptor
[5] = molecular target: T4, P2Y purinoceptor 2 (Homo sapiens, UniProt P41231, R177A/R180A); assay: Antagonist activity at N-terminal HA epitope-tagged human P2Y2 receptor R177A_R180A double mutant expressed in human 1321N1 cells assessed as inhibition of UTP-induced calcium mobilization; assay type: functional, cell-based; outline: as §1
[6] = test system: P2Y purinoceptor 2 (Homo sapiens), P41231 [R177A]; assay: Antagonist activity at N-terminal HA epitope-tagged human P2Y2 receptor R177A mutant expressed in human 1321N1 cells assessed as inhibition of UTP-induced calcium mobilization; assay type: functional, cell-based; details: concentration not given here
[7] = test system: P2Y purinoceptor 2 (Homo sapiens), P41231 [R180A]; assay: Antagonist activity at N-terminal HA epitope-tagged human P2Y2 receptor R180A mutant expressed in human 1321N1 cells assessed as inhibition of UTP-induced calcium mobilization; assay type: functional, cell-based; details: concentration not given here
[8] = molecular target: T5, P2Y purinoceptor 2 (Homo sapiens, UniProt P41231, Y118A); assay: Antagonist activity at N-terminal HA epitope-tagged human P2Y2 receptor Y118A mutant expressed in human 1321N1 cells assessed as inhibition of UTP-induced calcium mobilization; assay type: functional, cell-based; outline: as §1
[9] = molecular target: T6, P2Y purinoceptor 2 (Homo sapiens, UniProt P41231, Y198A); assay: Antagonist activity at N-terminal HA epitope-tagged human P2Y2 receptor Y198A mutant expressed in human 1321N1 cells assessed as inhibition of UTP-induced calcium mobilization; assay type: functional, cell-based; outline: as §1
[10] = test system: P2Y purinoceptor 2 (Homo sapiens), P41231 [UNDEFINED MUTATION]; assay: Ratio of EC50 for N-terminal HA epitope-tagged human P2Y2 receptor C278S mutant to EC50 for wild type 3 human P2Y2 receptor
[11] = molecular target: T1, P2Y purinoceptor 2; assay: Agonist activity at N-terminal HA epitope-tagged human P2Y2 receptor C278S mutant expressed in human 1321N1 cells assessed as increase in intracellular calcium level; assay type: functional, cell-based
Outline: (§2)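 1321N1 astrocytoma cells stably expressing mutant receptor (retroviral transfection, G418 selection), loaded with Oregon Green BAPTA-1/AM in Krebs-HEPES pH 7.4 for 1 h at room temperature. Plated at 150000 cells/well and held 20 min at 28 °C in the dark. Efficacy relative to 100 µM carbachol.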

[12] = test system: P2Y purinoceptor 2 (Homo sapiens), P41231 [UNDEFINED MUTATION]; assay: Ratio of EC50 for N-terminal HA epitope-tagged human P2Y2 receptor Y118A mutant to EC50 for wild type 3 human P2Y2 receptor
[13] = test system: P2Y purinoceptor 2 (Homo sapiens), P41231 [S296A]; assay: Agonist activity at N-terminal HA epitope-tagged human P2Y2 receptor S296A mutant expressed in human 1321N1 cells assessed as increase in intracellular calcium level relative to carbachol; assay type: functional, cell-based
Outline: (§3)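 Retrovirally transduced stable 1321N1 astrocytoma lines (wild-type lines of differing expression, or mutants) in suspension, loaded with Oregon Green BAPTA-1/AM for 1 h at room temperature. Cells were plated at 150000 per well in Krebs-HEPES pH 7.4 and held 20 min at 28 °C in the dark. Agonist was then injected, with fluorescence read at ex 485/em 520 nm for 60 × 0.4 s.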

[14] = molecular target: P2Y purinoceptor 2 (Homo sapiens, UniProt P41231, S296A); assay: Agonist activity at N-terminal HA epitope-tagged human P2Y2 receptor S296A mutant expressed in human 1321N1 cells assessed as increase in intracellular calcium level; assay type: functional, cell-based
Outline: (§4)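 Retrovirally transduced stable 1321N1 astrocytoma lines (wild-type lines of differing expression, or mutants) in suspension, loaded with Oregon Green BAPTA-1/AM for 1 h at room temperature. Cells were plated at 150000 per well in Krebs-HEPES pH 7.4 and held 20 min at 28 °C in the dark.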

[15] = molecular target: T2, P2Y purinoceptor 2; assay: Agonist activity at N-terminal HA epitope-tagged wild type 3 human P2Y2 receptor expressed in human 1321N1 cells assessed as increase in intracellular calcium level relative to carbachol; assay type: functional, cell-based; outline: as §3
[16] = molecular target: T2, P2Y purinoceptor 2; assay: Agonist activity at N-terminal HA epitope-tagged wild type human P2Y2 receptor expressed in human 1321N1 cells assessed as increase in intracellular calcium level; assay type: functional, cell-based; outline: as §3
[17] = molecular target: T2, P2Y purinoceptor 2; assay: Agonist activity at N-terminal HA epitope-tagged wild type 3 human P2Y2 receptor expressed in human 1321N1 cells assessed as increase in intracellular calcium level; assay type: functional, cell-based; outline: as §4
[18] = molecular target: T2, P2Y purinoceptor 2; assay: Agonist activity at N-terminal HA epitope-tagged wild type 4 human P2Y2 receptor expressed in human 1321N1 cells assessed as increase in intracellular calcium level; assay type: functional, cell-based; outline: as §4
[19] = molecular target: T3, P2Y purinoceptor 2; assay: Agonist activity at N-terminal HA epitope-tagged human P2Y2 receptor Y114A mutant expressed in human 1321N1 cells assessed as increase in intracellular calcium level; assay type: functional, cell-based; outline: as §2
[20] = molecular target: T2, P2Y purinoceptor 2; assay: Agonist activity at N-terminal HA epitope-tagged wild type 4 human P2Y2 receptor expressed in human 1321N1 cells assessed as increase in intracellular calcium level relative to carbachol; assay type: functional, cell-based; outline: as §3
[21] = test system: P2Y purinoceptor 2 (Homo sapiens), P41231 [Y114A]; assay: Agonist activity at N-terminal HA epitope-tagged human P2Y2 receptor Y114A mutant expressed in human 1321N1 cells assessed as increase in intracellular calcium level relative to carbachol; assay type: functional, cell-based; outline: as §3
[22] = molecular target: T4, P2Y purinoceptor 2; assay: Agonist activity at N-terminal HA epitope-tagged human P2Y2 receptor R177A_R180A double mutant expressed in human 1321N1 cells assessed as increase in intracellular calcium level; assay type: functional, cell-based; outline: as §2
[23] = test system: P2Y purinoceptor 2 (Homo sapiens), P41231 [R177A,R180A]; assay: Agonist activity at N-terminal HA epitope-tagged human P2Y2 receptor R177A_R180A double mutant expressed in human 1321N1 cells assessed as increase in intracellular calcium level relative to carbachol; assay type: functional, cell-based; outline: as §3
[24] = molecular target: P2Y purinoceptor 2 (Homo sapiens, UniProt P41231, R177A); assay: Agonist activity at N-terminal HA epitope-tagged human P2Y2 receptor R177A mutant expressed in human 1321N1 cells assessed as increase in intracellular calcium level; assay type: functional, cell-based; outline: as §2
[25] = test system: P2Y purinoceptor 2 (Homo sapiens), P41231 [R177A]; assay: Agonist activity at N-terminal HA epitope-tagged human P2Y2 receptor R177A mutant expressed in human 1321N1 cells assessed as increase in intracellular calcium level relative to carbachol; assay type: functional, cell-based; outline: as §3
[26] = molecular target: P2Y purinoceptor 2 (Homo sapiens, UniProt P41231, R180A); assay: Agonist activity at N-terminal HA epitope-tagged human P2Y2 receptor R180A mutant expressed in human 1321N1 cells assessed as increase in intracellular calcium level; assay type: functional, cell-based; outline: as §2
[27] = test system: P2Y purinoceptor 2 (Homo sapiens), P41231 [R180A]; assay: Agonist activity at N-terminal HA epitope-tagged human P2Y2 receptor R180A mutant expressed in human 1321N1 cells assessed as increase in intracellular calcium level relative to carbachol; assay type: functional, cell-based; outline: as §3
[28] = molecular target: P2Y purinoceptor 2 (Homo sapiens, UniProt P41231, R272A); assay: Agonist activity at N-terminal HA epitope-tagged human P2Y2 receptor R272A mutant expressed in human 1321N1 cells assessed as increase in intracellular calcium level; assay type: functional, cell-based; outline: as §2
[29] = test system: P2Y purinoceptor 2 (Homo sapiens), P41231 [R272A]; assay: Agonist activity at N-terminal HA epitope-tagged human P2Y2 receptor R272A mutant expressed in human 1321N1 cells assessed as increase in intracellular calcium level relative to carbachol; assay type: functional, cell-based; outline: as §3
[30] = molecular target: T5, P2Y purinoceptor 2; assay: Agonist activity at N-terminal HA epitope-tagged human P2Y2 receptor Y118A mutant expressed in human 1321N1 cells assessed as increase in intracellular calcium level; assay type: functional, cell-based; outline: as §2
[31] = molecular target: P2Y purinoceptor 2 (Homo sapiens, UniProt P41231, R194H); assay: Agonist activity at N-terminal HA epitope-tagged human P2Y2 receptor R194H mutant expressed in human 1321N1 cells assessed as increase in intracellular calcium level; assay type: functional, cell-based; outline: as §2
[32] = test system: P2Y purinoceptor 2 (Homo sapiens), P41231 [R194H]; assay: Agonist activity at N-terminal HA epitope-tagged human P2Y2 receptor R194H mutant expressed in human 1321N1 cells assessed as increase in intracellular calcium level relative to carbachol; assay type: functional, cell-based; outline: as §3
[33] = molecular target: T6, P2Y purinoceptor 2; assay: Agonist activity at N-terminal HA epitope-tagged human P2Y2 receptor Y198A mutant expressed in human 1321N1 cells assessed as increase in intracellular calcium level; assay type: functional, cell-based; outline: as §2
[34] = test system: P2Y purinoceptor 2 (Homo sapiens), P41231 [Y198A]; assay: Agonist activity at N-terminal HA epitope-tagged human P2Y2 receptor Y198A mutant expressed in human 1321N1 cells assessed as increase in intracellular calcium level relative to carbachol; assay type: functional, cell-based; outline: as §3
[35] = test system: P2Y purinoceptor 2 (Homo sapiens), P41231 [C278S]; assay: Agonist activity at N-terminal HA epitope-tagged human P2Y2 receptor C278S mutant expressed in human 1321N1 cells assessed as increase in intracellular calcium level relative to carbachol; assay type: functional, cell-based; outline: as §3
[36] = test system: P2Y purinoceptor 2 (Homo sapiens), P41231 [UNDEFINED MUTATION]; assay: Ratio of EC50 for N-terminal HA epitope-tagged human P2Y2 receptor R177A_R180A double mutant to EC50 for wild type 4 human P2Y2 receptor
[37] = test system: P2Y purinoceptor 2 (Homo sapiens), P41231 [UNDEFINED MUTATION]; assay: Ratio of EC50 for N-terminal HA epitope-tagged human P2Y2 receptor Y114A mutant to EC50 for wild type 3 human P2Y2 receptor
Outline: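 HA-tagged receptors (wild type or mutant) were stably expressed in 1321N1 astrocytoma cells via retrovirus. Cells were loaded with Oregon Green BAPTA-1/AM in Krebs-HEPES pH 7.4, then kept 20 min at 28 °C before agonist injection. Fluorescence was read at 520 nm (excitation 485 nm). […] Each mutant was compared with the wild-type line of similar expression.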

[38] = test system: P2Y purinoceptor 2 (Homo sapiens), P41231 [Y118A]; assay: Agonist activity at N-terminal HA epitope-tagged human P2Y2 receptor Y118A mutant expressed in human 1321N1 cells assessed as increase in intracellular calcium level relative to carbachol; assay type: functional, cell-based; outline: as §3
Sequence of P2Y purinoceptor 2 (Homo sapiens), P41231 [Y118A] (P41231 whole entry Y118A): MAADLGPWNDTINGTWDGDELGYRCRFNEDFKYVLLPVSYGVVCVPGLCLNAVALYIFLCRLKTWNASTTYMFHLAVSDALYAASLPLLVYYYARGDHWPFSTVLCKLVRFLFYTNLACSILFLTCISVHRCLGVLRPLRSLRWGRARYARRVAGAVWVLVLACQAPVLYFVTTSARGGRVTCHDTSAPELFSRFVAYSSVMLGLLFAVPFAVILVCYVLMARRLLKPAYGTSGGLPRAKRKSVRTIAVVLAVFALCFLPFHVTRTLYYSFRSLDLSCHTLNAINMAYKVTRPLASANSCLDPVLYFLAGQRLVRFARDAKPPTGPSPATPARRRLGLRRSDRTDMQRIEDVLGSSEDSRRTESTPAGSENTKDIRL

T2 sequence (P41231 whole entry): as the sequence (P41231 whole entry Y118A) above, with A118Y counted along it
Sequence of P2Y purinoceptor 2 (Homo sapiens), P41231 [UNDEFINED MUTATION] (P41231 whole entry, looked up, stated change not applied): as the sequence (P41231 whole entry Y118A) above, with A118Y counted along it
T5 sequence (P41231 whole entry Y118A): as the sequence (P41231 whole entry Y118A) above
Sequence of P2Y purinoceptor 2 (Homo sapiens), P41231 [R180A] (P41231 whole entry R180A): as the sequence (P41231 whole entry Y118A) above, with A118Y, R180A counted along it
T3 sequence (P41231 whole entry Y114A): as the sequence (P41231 whole entry Y118A) above, with Y114A, A118Y counted along it
T6 sequence (P41231 whole entry Y198A): as the sequence (P41231 whole entry Y118A) above, with A118Y, Y198A counted along it
T1 sequence (P41231 whole entry C278S): as the sequence (P41231 whole entry Y118A) above, with A118Y, C278S counted along it
T4 sequence (P41231 whole entry R177A/R180A): as the sequence (P41231 whole entry Y118A) above, with A118Y, R177A, R180A counted along it
Sequence of P2Y purinoceptor 2 (Homo sapiens), P41231 [R177A] (P41231 whole entry R177A): as the sequence (P41231 whole entry Y118A) above, with A118Y, R177A counted along it
Sequence of P2Y purinoceptor 2 (Homo sapiens), P41231 [S296A] (P41231 whole entry S296A): as the sequence (P41231 whole entry Y118A) above, with A118Y, S296A counted along it
Sequence of P2Y purinoceptor 2 (Homo sapiens, UniProt P41231, S296A) (P41231 whole entry S296A): as the sequence (P41231 whole entry Y118A) above, with A118Y, S296A counted along it
Sequence of P2Y purinoceptor 2 (Homo sapiens, UniProt P41231, R180A) (P41231 whole entry R180A): as the sequence (P41231 whole entry Y118A) above, with A118Y, R180A counted along it
Sequence of P2Y purinoceptor 2 (Homo sapiens), P41231 [Y114A] (P41231 whole entry Y114A): as the sequence (P41231 whole entry Y118A) above, with Y114A, A118Y counted along it
Sequence of P2Y purinoceptor 2 (Homo sapiens), P41231 [Y198A] (P41231 whole entry Y198A): as the sequence (P41231 whole entry Y118A) above, with A118Y, Y198A counted along it
Sequence of P2Y purinoceptor 2 (Homo sapiens), P41231 [C278S] (P41231 whole entry C278S): as the sequence (P41231 whole entry Y118A) above, with A118Y, C278S counted along it
Sequence of P2Y purinoceptor 2 (Homo sapiens), P41231 [R177A,R180A] (P41231 whole entry R177A/R180A): as the sequence (P41231 whole entry Y118A) above, with A118Y, R177A, R180A counted along it
Sequence of P2Y purinoceptor 2 (Homo sapiens, UniProt P41231, R177A) (P41231 whole entry R177A): as the sequence (P41231 whole entry Y118A) above, with A118Y, R177A counted along it
Sequence of P2Y purinoceptor 2 (Homo sapiens, UniProt P41231, R194H) (P41231 whole entry R194H): as the sequence (P41231 whole entry Y118A) above, with A118Y, R194H counted along it
Sequence of P2Y purinoceptor 2 (Homo sapiens), P41231 [R194H] (P41231 whole entry R194H): as the sequence (P41231 whole entry Y118A) above, with A118Y, R194H counted along it
Sequence of P2Y purinoceptor 2 (Homo sapiens), P41231 [R272A] (P41231 whole entry R272A): as the sequence (P41231 whole entry Y118A) above, with A118Y, R272A counted along it
Sequence of P2Y purinoceptor 2 (Homo sapiens, UniProt P41231, R272A) (P41231 whole entry R272A): as the sequence (P41231 whole entry Y118A) above, with A118Y, R272A counted along it

Nc1c(S(=O)(=O)O)cc(Nc2ccc(Nc3nc(Cl)nc(Nc4cccc(S(=O)(=O)O)c4)n3)c(S(=O)(=O)O)c2)c2c1C(=O)c1ccccc1C2=O [RB 2]
IC50 [1]: 1.05 µM
IC50 [2]: 1.62 µM
IC50 [3]: > 100 µM
Ratio IC50 [4]: 0.6
IC50 [5]: 18.6 µM
inhibition [6]: 55%
inhibition [7]: 55%
IC50 [8]: 1.57 µM
IC50 [9]: 9.3 µM

Nc1ncnc2c1ncn2[C@@H]1O[C@H](COP(=O)(O)OP(=O)(O)OP(=O)(O)O)[C@@H](O)[C@H]1O [ADENOSINE TRIPHOSPHATE]
Ratio EC50 [10]: 10
EC50 [11]: 1 µM
Ratio EC50 [12]: 3
Efficacy [13]: 5%
EC50 [14]: > 300 µM
Efficacy [15]: 92%
Activity [16]: Dose-dependent effect
EC50 [17]: 0.0958 µM
EC50 [18]: 0.0631 µM
EC50 [19]: 0.0301 µM
Efficacy [20]: 110%
Efficacy [21]: 87%
EC50 [22]: 0.239 µM
Efficacy [23]: 104%
EC50 [24]: 0.183 µM
Efficacy [25]: 117%
EC50 [26]: 0.237 µM
Efficacy [27]: 115%
EC50 [28]: 11.7 µM
Efficacy [29]: 87%
EC50 [30]: 0.299 µM
EC50 [31]: 0.111 µM
Efficacy [32]: 130%
EC50 [33]: 0.12 µM
Efficacy [34]: 126%
Efficacy [35]: 97%
Ratio EC50 [36]: 4
Ratio EC50 [37]: 2
Efficacy [38]: 41%

From ChEMBL document CHEMBL1138525 (J Med Chem, 2009)
